The source made the active and inactive calls. The calls are words filed in the database; no cut-off is given here.
Experiments:
[1] = system: HeLa; experiment: Antimitotic activity in human HeLa cells assessed as abberent multiple spindle asters at 5 uM by indirect immunofluorescence assay relative to vehicle-treated control; assay type: functional, cell-based
Outline: (§1)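 HeLa cells grown in basal medium Eagle with Earle's salts, 10% FBS and 25−50 μg/mL gentamicin, given vehicle or 5 μM compound. Cell cycle distribution read by flow cytometry. Mitotic spindle shape viewed by indirect immunofluorescence of tubulin.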

[2] = system: HeLa; experiment: Cell cycle arrest in human HeLa cells assessed as accumulation at G2/M phase at 5 uM by flow cytometry; assay type: functional, cell-based; outline: as §1
[3] = system: HeLa; experiment: Resistance ratio of IC50 for human HeLa cells expressing beta3-tubulin containing alanine residue at […] to IC50 for human HeLa cells; assay type: functional
Outline: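 Relative resistance = SRB-assay IC50 in WTβIII cells divided by IC50 in parental HeLa. Both lines were grown in basal medium Eagle with Earle's salts, 10% FBS and 25−50 μg/mL gentamicin.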

[4] = system: SK-OV-3; experiment: Cytotoxicity against human SKOV3 cells expressing MDR1 after 72 hrs by SRB assay; conditions: SK-OV-3, 72 h
[5] = target: T1, Tubulin (Sus scrofa) (UniProt P02554+P02550); experiment: Inhibition of purified pig brain tubulin polymerization at 25 uM by spectrophotometry
Outline: (§2)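 Purified porcine brain tubulin with GTP in glycerol buffer, given vehicle or 10 or 25 μM compound. Assembly followed as turbidity, absorbance at 340 nm over time. Rate and extent of polymerization compared with vehicle.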

[6] = system: HeLa; experiment: Cytotoxicity against human HeLa cells after 72 hrs by SRB assay
[7] = system: SK-OV-3; experiment: Resistance ratio of IC50 for human SKOV3 cells expressing MDR1 to IC50 for human SKOV3 cells; assay type: functional
Outline: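 Relative resistance = SRB-assay IC50 in Pgp-overexpressing SK-OV-3/MDR-1-6/6 divided by IC50 in parental SK-OV-3. Both lines were grown in basal medium Eagle with Earle's salts, 10% FBS and 25−50 μg/mL gentamicin.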

[8] = target: T1, Tubulin (Sus scrofa); experiment: Displacement of colchicine from purified pig brain tubulin by fluorescence assay in presence of GTP
Outline: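 Purified tubulin mixed with colchicine and GTP, plus a range of compound concentrations. Colchicine bound to tubulin fluoresces, so displacement is read as loss of that fluorescence. CA-4 used as positive control; 3 replicates, standard deviations.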

[9] = target: T1, Tubulin (Sus scrofa); experiment: Inhibition of purified pig brain tubulin polymerization by spectrophotometry; outline: as §2
[10] = system: SK-OV-3; experiment: Cytotoxicity against human SKOV3 cells after 72 hrs by SRB assay; conditions: SK-OV-3, 72 h
[11] = system: HeLa; experiment: Cytotoxicity against human HeLa cells expressing beta3-tubulin containing alanine residue at 277 after 72 hrs by SRB assay
[12] = target: T1, Tubulin (Sus scrofa); conditions: 2 to 3 uM

T1 sequence (P02550 whole entry, looked up): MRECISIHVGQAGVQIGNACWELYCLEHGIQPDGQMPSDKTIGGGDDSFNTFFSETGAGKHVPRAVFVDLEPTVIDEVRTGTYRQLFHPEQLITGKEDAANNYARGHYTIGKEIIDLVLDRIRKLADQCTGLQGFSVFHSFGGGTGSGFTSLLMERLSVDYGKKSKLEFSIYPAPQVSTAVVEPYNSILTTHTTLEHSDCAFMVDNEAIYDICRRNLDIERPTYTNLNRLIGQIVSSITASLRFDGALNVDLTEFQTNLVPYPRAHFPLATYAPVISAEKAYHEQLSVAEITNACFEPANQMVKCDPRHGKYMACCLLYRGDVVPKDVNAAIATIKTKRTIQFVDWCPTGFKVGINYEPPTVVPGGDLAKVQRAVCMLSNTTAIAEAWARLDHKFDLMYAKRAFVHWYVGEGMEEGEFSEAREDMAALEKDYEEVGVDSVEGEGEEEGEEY
T1 sequence (P02554 whole entry, looked up): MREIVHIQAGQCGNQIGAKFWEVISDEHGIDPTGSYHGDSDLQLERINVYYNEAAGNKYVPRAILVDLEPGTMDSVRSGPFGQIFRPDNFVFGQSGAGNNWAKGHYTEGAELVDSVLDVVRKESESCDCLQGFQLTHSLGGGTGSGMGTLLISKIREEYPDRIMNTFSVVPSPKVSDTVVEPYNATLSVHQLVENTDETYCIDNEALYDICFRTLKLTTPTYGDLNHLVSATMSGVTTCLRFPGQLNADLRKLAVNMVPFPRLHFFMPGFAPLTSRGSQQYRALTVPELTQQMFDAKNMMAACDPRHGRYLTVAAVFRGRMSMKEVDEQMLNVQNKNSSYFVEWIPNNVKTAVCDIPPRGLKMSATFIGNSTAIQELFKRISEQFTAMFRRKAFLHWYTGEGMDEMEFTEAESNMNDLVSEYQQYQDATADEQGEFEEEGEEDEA

SMILES	Activity [1]	Activity [2]	Ratio IC50 [3]	IC50 [4] [nM]	inhibition [5] [%]	IC50 [6] [nM]	Ratio IC50 [7]	inhibition [8]	inhibition [9]	IC50 [10] [nM]	IC50 [11] [nM]	inhibition [12] [%]
CC(=O)O[C@@H]1[C@H]2[C@H]3[C@H]([C@H](OC(C)=O)[C@H](OC(C)=O)[C@]2(C)[C@@H]2[C@@H]1[C@]1(C)C(=C[C@H]2C)OC(=O)[C@@]1(C)O)[C@]1(C)[C@H](C[C@@H]2O[C@@H]2[C@@H]1OC(C)=O)C(=O)[C@@H]3O	Active	Active										
COc1cc(OC)c(CCC(=O)c2ccc(OC)c(O)c2)c(OC)c1	Active	Active	1.2	2230	50	581	2.7	Dose-dependent effect	Dose-dependent effect	812	690	
COc1ccc(/C=C\c2cc(OC)c(OC)c(OC)c2)cc1O												50

Source: ChEMBL document CHEMBL3120152, “The bat flower: a source of microtubule-destabilizing and -stabilizing compounds with synergistic antiproliferative actions” (J Nat Prod, 2013)
